Tests used:
[1] = target: Cholinesterase (Equus caballus) (UniProt P81908); experiment: Reversible inhibition of horse serum BChE at Ki using 25 mM of butyrylthiocholine as substrate preincubated for 1 min followed by substrate addition by spectrophotometry relative to control
[2] = target: Cholinesterase (Equus caballus) (UniProt P81908); experiment: Inhibition of horse serum BChE at 500 uM using butyrylthiocholine as substrate by spectrophotometry relative to control
Method in brief: (§1)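 Ellman method at 25 °C: 100 mM sodium phosphate pH 7.5, 1 mM MgCl2, 0.2 mM DTNB, BSA, 100 µM butyrylthiocholine, 2% methanol. Inhibitor 500 µM final; reaction started with equine serum BChE (10 nM final); initial rates at 412 nm. Rate divided by 2% methanol no-inhibitor control; at least three determinations with independently prepared inhibitor solutions, averaged.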

Bos taurus = species on record: Bos taurus; experiment: Inhibition of bovine pancreas alpha-chymotrypsin using N-benzoyl-l-tyrosine ethyl ester as substrate by spectrophotometry relative to control
Method in brief: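 Enzyme (fresh 5 units/mL stock in ice-cold 1 mM HCl) added to start; initial rates read continuously at 256 nm, no-enzyme background subtracted. Rate with compound divided by control rate; at least two determinations with independently prepared inhibitor solutions, averaged.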

[3] = target: Acetylcholinesterase (Electrophorus electricus) (UniProt O42275); experiment: Inhibition of electric eel AChE at 500 uM using acetylthiocholine as substrate by spectrophotometry relative to control
Chain of Acetylcholinesterase (Electrophorus electricus) (O42275 24-633 limits assumed): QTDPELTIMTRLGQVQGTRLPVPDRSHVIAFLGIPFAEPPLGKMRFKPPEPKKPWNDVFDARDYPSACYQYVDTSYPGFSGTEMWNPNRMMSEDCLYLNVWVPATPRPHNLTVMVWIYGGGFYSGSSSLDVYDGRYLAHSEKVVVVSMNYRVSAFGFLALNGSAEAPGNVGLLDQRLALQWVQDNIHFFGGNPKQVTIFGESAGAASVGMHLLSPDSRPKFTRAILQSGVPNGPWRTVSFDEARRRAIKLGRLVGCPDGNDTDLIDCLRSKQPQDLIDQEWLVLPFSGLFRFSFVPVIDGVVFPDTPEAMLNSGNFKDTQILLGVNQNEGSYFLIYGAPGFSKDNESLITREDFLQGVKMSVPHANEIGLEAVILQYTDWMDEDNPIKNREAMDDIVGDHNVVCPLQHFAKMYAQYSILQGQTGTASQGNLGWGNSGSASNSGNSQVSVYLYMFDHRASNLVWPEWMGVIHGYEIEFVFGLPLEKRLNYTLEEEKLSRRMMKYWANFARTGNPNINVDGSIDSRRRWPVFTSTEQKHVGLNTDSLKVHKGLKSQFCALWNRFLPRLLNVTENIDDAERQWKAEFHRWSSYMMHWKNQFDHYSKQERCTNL
Method in brief: as §1, with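 “acetylthiocholine,” for “butyrylthiocholine,”, “AChE” for “equine serum BChE”, “rates monitored” for “rates”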

Cholinesterase = Cholinesterase (Equus caballus, UniProt P81908); experiment: Inhibition of horse serum BChE using butyrylthiocholine as substrate by spectrophotometry
Chain of Cholinesterase (P81908 whole entry): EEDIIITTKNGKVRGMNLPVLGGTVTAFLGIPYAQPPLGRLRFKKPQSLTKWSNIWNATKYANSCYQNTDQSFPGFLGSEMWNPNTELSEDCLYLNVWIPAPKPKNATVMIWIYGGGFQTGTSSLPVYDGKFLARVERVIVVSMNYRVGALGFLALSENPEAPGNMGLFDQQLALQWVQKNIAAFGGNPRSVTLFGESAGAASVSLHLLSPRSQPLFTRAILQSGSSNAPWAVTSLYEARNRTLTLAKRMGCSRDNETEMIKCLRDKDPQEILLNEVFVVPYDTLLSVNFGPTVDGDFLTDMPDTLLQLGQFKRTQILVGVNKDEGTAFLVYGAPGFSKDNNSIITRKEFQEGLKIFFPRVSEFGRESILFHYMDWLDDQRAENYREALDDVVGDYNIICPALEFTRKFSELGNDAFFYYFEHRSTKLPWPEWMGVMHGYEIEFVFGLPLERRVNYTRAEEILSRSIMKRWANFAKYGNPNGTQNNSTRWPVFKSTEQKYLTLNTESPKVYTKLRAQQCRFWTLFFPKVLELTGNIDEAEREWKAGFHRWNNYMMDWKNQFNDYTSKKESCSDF
Method in brief: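 Initial rates monitored continuously at 412 nm (ε 14,150 M-1 cm-1), background from no-enzyme reaction. KI from dependence of observed rate constant on inhibitor concentration (typically twelve); at least three determinations averaged.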

Chain of Cholinesterase (Equus caballus) (P81908 whole entry): as above

Question: Which fold change (FC) [1] does the source give for `CCCCOP(=O)(OCCCC)Oc1cccc2ccccc12` here?
Answer: 0.71

Question: And the fold change (FC) [2]?
Answer: 0.21

Question: What about the fold change (FC) (Bos taurus) of the same molecule?
Answer: 0.93

Question: What about the fold change (FC) [3] of the same molecule?
Answer: 1.07

Question: What about the Ki (Cholinesterase) of the same molecule?
Answer: 22 µM

Question: `CCCCOP(=O)(OCCCC)Oc1cc(C)c(C)c(C)c1` was tested. Which fold change (FC) [1] did it give?
Answer: 0.88

Question: And the fold change (FC) [2]?
Answer: 0.09

Question: And the fold change (FC) (Bos taurus)?
Answer: 0.84

Question: What about the fold change (FC) [3] of the same molecule?
Answer: 1.09

Question: What about the Ki (Cholinesterase) of the same molecule?
Answer: 11 µM

Question: Which fold change (FC) [1] does the source give for `CCCCOP(=O)(OCCCC)Oc1ccccc1C` here?
Answer: 0.91

Question: And the fold change (FC) [2]?
Answer: 0.27

Question: What about the fold change (FC) (Bos taurus) of the same molecule?
Answer: 0.92

Question: What about the fold change (FC) [3] of the same molecule?
Answer: 0.99

Question: What about the Ki (Cholinesterase) of the same molecule?
Answer: 50 µM

Question: Which Ki (Cholinesterase) does the source give for `CCCCOP(=O)(OCCCC)Oc1ccccc1` here?
Answer: 45 to 80 µM

Question: With `CCCOP(=O)(OCCC)Oc1ccccc1` as the molecule, how does the Ki (Cholinesterase) read?
Answer: 45 to 80 µM

Question: Which Ki (Cholinesterase) does the source give for `CCOP(=O)(OCC)Oc1ccccc1` [PHOSPHORIC ACID DIETHYL ESTER PHENYL ESTER] here?
Answer: 1590 µM

Question: How did the fold change (FC) [1] turn out when `CCCCOP(=O)(OCCCC)OCCc1ccccc1` was run?
Answer: 0.97

Question: And the fold change (FC) [2]?
Answer: 0.11

Question: And the fold change (FC) (Bos taurus)?
Answer: 0.89

Question: What about the fold change (FC) [3] of the same molecule?
Answer: 1.02

Question: What about the Ki (Cholinesterase) of the same molecule?
Answer: 53 µM

Question: `CCCCOP(=O)(OCCCC)OCc1ccccc1C` was tested. Which fold change (FC) [1] did it give?
Answer: 0.95

Question: What about the fold change (FC) [2] of the same molecule?
Answer: 0.04

Question: What about the fold change (FC) (Bos taurus) of the same molecule?
Answer: 0.94

Question: What about the fold change (FC) [3] of the same molecule?
Answer: 0.98

Question: What about the Ki (Cholinesterase) of the same molecule?
Answer: 72 µM

Question: Which results are given for `CCCCOP(=O)(OCCCC)Oc1ccc(C)cc1`?
Answer: fold change (FC) [1]: 0.94; fold change (FC) [2]: 0.02; fold change (FC) (Bos taurus): 0.96; fold change (FC) [3]: 0.89; Ki (Cholinesterase): 8 µM

Question: Which Ki (Cholinesterase) does the source give for `CCOP(=O)(OCC)Oc1cc(C)cc(C)c1` here?
Answer: 583 µM

Question: Which results are given for `CCCCOP(=O)(OCCCC)OCc1ccc(C)cc1`?
Answer: fold change (FC) [1]: 0.92; fold change (FC) [2]: 0.04; fold change (FC) (Bos taurus): 0.92; fold change (FC) [3]: 0.87; Ki (Cholinesterase): 14 µM

Question: For `CCCCOP(=O)(OCCCC)OCc1cccc(C)c1`, which fold change (FC) [1] is on record?
Answer: 0.95

Question: What about the fold change (FC) [2] of the same molecule?
Answer: 0.12

Question: And the fold change (FC) (Bos taurus)?
Answer: 0.94

Question: And the fold change (FC) [3]?
Answer: 0.86

Question: And the Ki (Cholinesterase)?
Answer: 24 µM

Question: Which results are given for `CCCCOP(=O)(OCCCC)Oc1cc(C)cc(C)c1`?
Answer: fold change (FC) [1]: 0.83; fold change (FC) [2]: 0.01; fold change (FC) (Bos taurus): 0.95; fold change (FC) [3]: 1; Ki (Cholinesterase): 1 µM

Question: How did the fold change (FC) [1] turn out when `CCCCOP(=O)(OCCCC)Oc1ccc2ccccc2c1` was run?
Answer: 0.8

Question: And the fold change (FC) [2]?
Answer: 0.01

Question: What about the fold change (FC) (Bos taurus) of the same molecule?
Answer: 0.76

Question: And the fold change (FC) [3]?
Answer: 1.05

Question: What about the Ki (Cholinesterase) of the same molecule?
Answer: 1.9 µM

Question: What does the source list for `CCCCOP(=O)(OCCCC)OCc1ccccc1`?
Answer: fold change (FC) [1]: 0.92; fold change (FC) [2]: 0.01; fold change (FC) (Bos taurus): 0.97; fold change (FC) [3]: 1; Ki (Cholinesterase): 2 µM

Question: With `CCOP(=O)(OCC)Oc1ccc2ccccc2c1` as the molecule, how does the Ki (Cholinesterase) read?
Answer: 147 µM

Question: `CCCCOP(=O)(OCCCC)Oc1cccc(C)c1` was tested. Which fold change (FC) [1] did it give?
Answer: 0.94

Question: And the fold change (FC) [2]?
Answer: 0.15

Question: What about the fold change (FC) (Bos taurus) of the same molecule?
Answer: 0.89

Question: What about the fold change (FC) [3] of the same molecule?
Answer: 0.99

Question: What about the Ki (Cholinesterase) of the same molecule?
Answer: 16 µM

Question: Which fold change (FC) [1] does the source give for `CCCCOP(=O)(OCCCC)Oc1ccc(C)c(C)c1` here?
Answer: 0.93

Question: What about the fold change (FC) [2] of the same molecule?
Answer: 0.04

Question: And the fold change (FC) (Bos taurus)?
Answer: 0.94

Question: And the fold change (FC) [3]?
Answer: 1.04

Question: What about the Ki (Cholinesterase) of the same molecule?
Answer: 9 µM

Question: With `CCCCCOP(=O)(OCCCCC)Oc1ccccc1` as the molecule, how does the Ki (Cholinesterase) read?
Answer: 6 µM

Source: ChEMBL document CHEMBL4033639, “Synthesis, biochemical evaluation, and molecular modeling studies of aryl and arylalkyl di-n-butyl phosphates, effective butyrylcholinesterase inhibitors” (Bioorg Med Chem, 2017)
